Laboratory results published in ChEMBL document CHEMBL1155661, “Bioactive steroids from the whole herb of Euphorbia chamaesyce” (J Nat Prod, 2000).

Tests used:
Format in all cases: cell-based
Raji [1] = assay: Inhibition of 12-O-tetradecanoylphorbol-13-acetate induced EBV-early antigen activation in human Raji cells assessed as EA induction at 10 molar ratio by immunofluorescence assay relative to TPA; design: scale not given: the % may be the effect or the level left; settings: human gammaherpesvirus 4
How it was run: (§1)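 Cells at 1 × 10⁶/mL were incubated 48 h at 37 °C with n-butyric acid (4 mM) and TPA (32 pmol, 20 ng/mL) in DMSO, plus compound in DMSO dosed as mol ratio to TPA. EA-positive cells in smears were detected by indirect immunofluorescence with high-titer EBV-EA-positive nasopharyngeal carcinoma patient sera. At least 500 cells were counted, experiments were run twice, and values are expressed relative to TPA alone (100%).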

Raji [2] = assay: Inhibition of 12-O-tetradecanoylphorbol-13-acetate induced EBV-early antigen activation in human Raji cells assessed as EA induction at 1000 molar ratio by immunofluorescence assay relative to TPA; design: scale not given: the % may be the effect or the level left; settings: human gammaherpesvirus 4; how it was run: as §1
[3] = Cytotoxicity against human Raji cells assessed as cell viability at 1000 molar ratio; settings: read-out: Activity
Raji [4] = assay: Inhibition of 12-O-tetradecanoylphorbol-13-acetate induced EBV-early antigen activation in human Raji cells assessed as EA induction at 500 molar ratio by immunofluorescence assay relative to TPA; design: scale not given: the % may be the effect or the level left; settings: human gammaherpesvirus 4; how it was run: as §1
Raji [5] = assay: Inhibition of 12-O-tetradecanoylphorbol-13-acetate induced EBV-early antigen activation in human Raji cells assessed as EA induction at 100 molar ratio by immunofluorescence assay relative to TPA; design: scale not given: the % may be the effect or the level left; settings: human gammaherpesvirus 4; how it was run: as §1

SMILES | Activity (Raji [1]) | Activity (Raji [2]) | viability at 1000 molar ratio [3] | Activity (Raji [4]) | Activity (Raji [5])
C=C(CC[C@@H](C)[C@H]1CC[C@@]2(C)C3=CC[C@H]4[C@H](C)[C@@H](O)CC[C@]4(C)C3=CC[C@]12C)C(C)C | 92.4% | 0% | 70% | 27.3% | 74.9%
C=C(CC[C@@H](C)[C@H]1CC[C@@]2(C)C3=C(C(=O)C[C@]12C)[C@@]1(C)CC[C@H](O)[C@@H](C)[C@@H]1CC3)C(C)C | 92.8% | 0% | 70% | 23.6% | 72.4%
CC1(C)CC[C@]2(C(=O)O)CC[C@]3(C)C(=CC[C@@H]4[C@@]5(C)CC[C@H](O)C(C)(C)[C@@H]5CC[C@]43C)[C@@H]2C1 [OLEANOLIC_ACID] | 93.7% | 12.7% | 70% | 22.4% | 72.5%
C=C(CC[C@@H](C)[C@H]1CC[C@@]2(C)C3=C(C(=O)C[C@]12C)[C@@]1(C)CC[C@H](O)[C@@H](C)[C@@H]1CC3=O)C(C)C | 91.9% | 0% | 70% | 22.5% | 70.4%
C=C(CC[C@@H](C)[C@H]1CC[C@@]2(C)C3=C(CC[C@]12C)[C@@]1(C)CC[C@H](O)[C@@H](C)[C@@H]1CC3)C(C)C [OBTUSIFOLIOL] | 95.8% | 0% | 70% | 30.2% | 77.4%
